Test results reported in ChEMBL document CHEMBL2417498, “Design and synthesis of 6,7-methylenedioxy-4-substituted phenylquinolin-2(1H)-one derivatives as novel anticancer agents that induce apoptosis with cell cycle arrest at G2/M phase” (Bioorg Med Chem, 2013).
Active and inactive are the calls of the source. The calls are words filed in the database; no cut-off is given here.

Legend:
HL-60 [1] = assay: Cell cycle arrest in human HL60 cells assessed as accumulation at G2/M phase at 0.5 uM after 24 hrs by propidium iodide staining-based FACS analysis (reference value: 10.51%); format: functional
HL-60 [2] = assay: Increase in cyclin B1 expression in human HL60 cells at 0.25 to 1 uM after 24 hrs by Western blot analysis; format: functional, cell-based
Summary of the method: (§1)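 HL-60 cells treated 24 h at the indicated concentrations, harvested, lysed (30 min on ice, 12,000 g spin), protein by Bradford; samples run on 10% SDS-PAGE, transferred to nitrocellulose, immunodetected by chemiluminescence.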

[3] = Cell cycle arrest in human H460 cells assessed as accumulation at G2/M phase at 2.5 uM after 24 hrs by propidium iodide staining-based FACS analysis (reference value: 10.73%); format: functional; conditions: NCI-H460
Summary of the method: (§2)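 H460 cells treated 24 h with 1.0, 2.5 or 5.0 µM; washed in PBS, fixed overnight in 70% ice-cold ethanol at −20 °C, stained 30 min in the dark with 0.1% Triton X-100, 0.2 mg/mL RNase and 20 µg/mL propidium iodide; DNA content by flow cytometry, phase distribution from histogram modelling.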

COLO 205 = assay: Cytotoxicity against human COLO205 cells after 48 hrs by MTT assay; format: functional, cell-based; conditions: COLO 205, 48 h
Summary of the method: (§3)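 Log-phase tumour cells grown in RPMI-1640 with 10% FBS, penicillin/streptomycin and 1% L-glutamine at 37 °C, 5% CO2. Cells treated with vehicle or a range of concentrations for 48 h. Growth measured by MTT reduction, absorbance at 570 nm. IC50 is the concentration giving 50% proliferation inhibition, from 3 independent experiments.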

HL-60 [4] = assay: Cell cycle arrest in human HL60 cells assessed as accumulation at G2/M phase at 1 uM after 24 hrs by propidium iodide staining-based FACS analysis (reference value: 10.51%); format: functional
HL-60 [5] = assay: Cell cycle arrest in human HL60 cells assessed as accumulation at G0/G1 phase at 1 uM after 24 hrs by propidium iodide staining-based FACS analysis (reference value: 39.80%); format: functional
[6] = Cell cycle arrest in human H460 cells assessed as accumulation at S phase at 5 uM after 24 hrs by propidium iodide staining-based FACS analysis (reference value: 43.08%); format: functional; conditions: NCI-H460; summary of the method: as §2
[7] = Cell cycle arrest in human H460 cells assessed as accumulation at sub G1 phase at 2.5 uM after 24 hrs by propidium iodide staining-based FACS analysis (reference value: 3.07%); format: functional; conditions: NCI-H460; summary of the method: as §2
A498 = assay: Cytotoxicity against human A498 cells after 48 hrs by MTT assay; format: functional, cell-based; conditions: A498, 48 h; summary of the method: as §3
HL-60 [8] = assay: Induction of apoptosis in human HL60 cells assessed as caspase3 cleavage at 0.25 to 1 uM by Western blot analysis; format: functional, cell-based; summary of the method: as §1
HL-60 [9] = assay: Cell cycle arrest in human HL60 cells assessed as accumulation at G0/G1 phase at 0.5 uM after 24 hrs by propidium iodide staining-based FACS analysis (reference value: 39.80%); format: functional
HL-60 [10] = assay: Cell cycle arrest in human HL60 cells assessed as accumulation at sub G1 phase at 0.25 uM after 24 hrs by propidium iodide staining-based FACS analysis (reference value: 0.35%); format: functional
HL-60 [11] = assay: Decrease in cyclin B1 expression in human HL60 cells at 0.25 to 1 uM after 24 hrs by Western blot analysis; format: functional, cell-based; summary of the method: as §1
HL-60 [12] = assay: Induction of apoptosis in human HL60 cells assessed as chromatin condensation at 0.25 to 1 uM after 24 hrs by Hoechst 33258 staining-based microscopy; format: functional, cell-based
Summary of the method: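 HL-60 seeded at 1×10⁵ cells/well, treated 24 h with 0.25, 0.5 or 1.0 µM; nuclei stained 10 min with 5 µg/mL Hoechst 33258, PBS-washed twice, fixed 10 min in 4% PFA at 25 °C; apoptotic morphology imaged by fluorescence microscopy against 0.1% DMSO-treated cells.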

NCI-H460 = assay: Induction of apoptosis in human H460 cells assessed as appearance of apoptotic bodies at 1 to 5 uM after 24 hrs by Hoechst 33258 staining-based microscopy; format: functional, cell-based
Summary of the method: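 H460 plated at 5×10⁴ cells/well and incubated 24 h with 1.0, 2.5 or 5.0 µM; stained with 5 µg/mL Hoechst 33258 for 10 min, washed twice in PBS, fixed in 4% paraformaldehyde 10 min at 25 °C; nuclei scored for chromatin condensation, fragmentation and apoptotic bodies by fluorescence microscopy; 0.1% DMSO control.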

HL-60 [13] = assay: Cell cycle arrest in human HL60 cells assessed as accumulation at S phase at 0.25 uM after 24 hrs by propidium iodide staining-based FACS analysis (reference value: 49.69%); format: functional

Question: Which Activity (HL-60 [1]) does the source give for `COc1ccc(-c2cc(=O)[nH]c3cc4c(cc23)OCO4)c(OC)c1` here?
Answer: Its Activity is 25.02%.

Question: And the Activity (HL-60 [2])?
Answer: The Activity was “Active”.

Question: And the Activity [3]?
Answer: The Activity was 71.6%.

Question: What about the IC50 (COLO 205) of the same compound?
Answer: Its IC50 is 7.4 µM.

Question: And the Activity (HL-60 [4])?
Answer: Its Activity is 40.54%.

Question: And the Activity (HL-60 [5])?
Answer: The Activity was 12.46%.

Question: And the Activity [6]?
Answer: The Activity was 22.4%.

Question: What about the Activity [7] of the same compound?
Answer: Its Activity is 11.7%.

Question: And the IC50 (A498)?
Answer: The IC50 was 48 µM.

Question: What about the Activity (HL-60 [8]) of the same compound?
Answer: The Activity was “Active”.

Question: And the Activity (HL-60 [9])?
Answer: Its Activity is 44.82%.

Question: And the Activity (HL-60 [10])?
Answer: The Activity was 13.88%.

Question: What about the Activity (HL-60 [11]) of the same compound?
Answer: The Activity was “Active”.

Question: And the Activity (HL-60 [12])?
Answer: Its Activity is “Active”.

Question: What about the Activity (NCI-H460) of the same compound?
Answer: The Activity was “Active”.

Question: And the Activity (HL-60 [13])?
Answer: The Activity was 46.76%.
